Data taken from paper PMC4340684 (Bioorganic & medicinal chemistry, 2015).

Legend:
[1] = target: T1, recombinant rat HSL (Rattus norvegicus, UniProt P15304); experiment: HSL lipase assay; format: biochemical; conditions: for times more potent than the corresponding cis isomer: chain lengths of 12–18 carbon atoms
T1 sequence (P15304 1-768 isoform P15304-2): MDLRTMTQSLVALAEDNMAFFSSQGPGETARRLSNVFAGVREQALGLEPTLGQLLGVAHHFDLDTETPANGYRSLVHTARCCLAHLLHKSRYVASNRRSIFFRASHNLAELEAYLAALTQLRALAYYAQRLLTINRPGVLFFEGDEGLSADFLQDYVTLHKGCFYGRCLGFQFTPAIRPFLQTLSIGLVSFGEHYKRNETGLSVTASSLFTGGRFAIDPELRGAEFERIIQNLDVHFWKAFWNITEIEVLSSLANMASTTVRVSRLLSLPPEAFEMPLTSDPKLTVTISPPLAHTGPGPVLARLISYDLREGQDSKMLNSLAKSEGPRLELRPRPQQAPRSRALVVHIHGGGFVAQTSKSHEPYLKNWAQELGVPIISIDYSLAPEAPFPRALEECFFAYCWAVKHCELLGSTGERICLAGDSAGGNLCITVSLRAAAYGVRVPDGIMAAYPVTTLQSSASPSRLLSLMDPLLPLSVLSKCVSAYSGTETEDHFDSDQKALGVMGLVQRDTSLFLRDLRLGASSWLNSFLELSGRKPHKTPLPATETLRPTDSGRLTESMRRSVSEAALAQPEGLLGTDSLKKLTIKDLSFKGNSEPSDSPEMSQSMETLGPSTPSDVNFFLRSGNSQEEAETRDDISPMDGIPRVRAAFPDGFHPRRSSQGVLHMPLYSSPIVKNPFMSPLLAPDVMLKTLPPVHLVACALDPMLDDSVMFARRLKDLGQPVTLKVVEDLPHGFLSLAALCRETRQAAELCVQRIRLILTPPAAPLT

[2] = target: T1, recombinant rat HSL; experiment: Determination of rate constants for binding and inactivation of HSL; format: biochemical; conditions: fit to Eqn 2; no preincubation, 37 °C
Procedure, shortened: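 Baculovirus/Sf9-expressed rat HSL, Ni-NTA purified. Inhibitor in PC/PI (3:1) liposomes with 500 μM triolein plus 3H-triolein; pH 7.4 buffer, 0.2% BSA. Enzyme added directly at 37 °C; samples every 3–5 min for 30 min, 3H-oleate extracted, scintillation counted. Activity–time data at several inhibitor concentrations fit to Eqn 1 (kobs, k−2); normalized activity fit to Eqn 2 (KI, k2).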

With `CCCCCCCCCCCCCCCCO[P@]1(=O)CC[C@@H]2COC(=O)C2=C(C)O1` (racemic) [Cyclipostin P Phosphonate 6a, (±)-(3R(S),5aR(S))-3-(hexadecyloxy)-1-methyl-4,5,5a,6-tetrahydrofuro[3,4-e][1,2]oxaphosphepin-8(3H)-one 3-oxide] the “fold less potent than the other bicyclic phosphonate analogs” value ([1]; vs about 400 nM) was “about 10 fold”.

`CCCCCCCCCCCC[C@H]1CC[P@@](=O)(OC)OC(C)=C1C(=O)OC` [10b] was tested, and the “times more potent than the corresponding cis isomer” value [1] was 2–6 times.

With `CCCCCCCCCCCCCCCC[C@H]1CC[P@@](=O)(OC)OC(C)=C1C(=O)OC` [11b] the “times more potent than the corresponding cis isomer” value [1] was 2–6 times.

In the case of `CCCCCCCCCCCCCCCCCC[C@H]1CC[P@@](=O)(OC)OC(C)=C1C(=O)OC` [12b], the “times more potent than the corresponding cis isomer” value [1] is reported as 2–6 times.

With `CCCCCCCCCCCCCCCCO[P@]1(=O)OC[C@@H]2COC(=O)C2=C(C)O1` [Cyclipostin P 4a] the “k2 (forward rate constant for inactivation)” value [2] was 0.2 min⁻¹.

`CCCCCCCCCCCCCCCCO[P@]1(=O)OC[C@H]2COC(=O)C2=C(C)O1` [Cyclipostin P 4b] was tested, and the “fold weaker IC50 of the less potent diastereomer vs the more potent diastereomer” value [1] was 16 fold.
